STAT3 act: increases IL-6 driven STAT3 reporter signal; U3A cells, IL-6 STAT3-luciferase reporter, luminescence; 100% = signal with IL-6 EC80 alone; activation (% of control), % at 5.6 µM; hit rate 0.91% among 190,000; AID 871;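 active means activation above the screen-wide mean of compound activation plus 3 SD, cut at about 130% in these data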
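Detection: reporter luminescence signal / Assay system: STAT1-lacking human U3A cells, STAT3 luciferase reporter / Incubation: compound pre-incubation 1 h before IL-6, then 6 h stimulation at 37 °C / Control set: IL-6-only high control / Read-out: % activation relative to IL-6 control / Probe or stimulus: Interleukin-6, 33 ng/mL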
STAT1 blocker: inhibitors of IFN-gamma induced STAT1 signaling; NIH 3T3 STAT1-luciferase reporter, luminescence; inhibition, % at 5.5 µM; hit rate 0.35% among 200,000;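 active means inhibition above a set limit, the mean inhibition across all tested compounds plus 3 SD, cut at about 34% in these data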
APP 5'UTR act: APP 5'UTR luciferase reporter activation; SH-SY5Y APP 5'UTR luciferase reporter, luminescence; zero percent = DMSO vehicle wells; AID 1276; activation, % at 2 µM; hit rate 1% among 190,000;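 active means activation above a set limit, based on mean plus 3 SD of controls, cut at about 140% in these data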
NF-kB expr up: NF-kB expression increase, human neuronal cells | hit rate 1.6% among 190,000 | fold change at 12.5 µM | AID 1239 | NF-kB reporter expression; stronger effect = higher value; in the data active means fold change above about 3.3
STAT1 activator: increases IFN-gamma driven STAT1 reporter signal. NIH 3T3 STAT1-luciferase reporter, luminescence; 100% = IFN-gamma alone, no compound. hit rate 2.6% among 200,000. activation (% of control), % at 5.5 µM;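 active means activation above the screen-wide mean activation plus 3 SD, cut at about 130% in these data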
STAT3 inh: inhibitors of IL-6 induced STAT3 signaling. hit rate 0.89% among 190,000. AID 862. inhibition, % at 5.5 µM. U3A cells, IL-6 STAT3-luciferase reporter, luminescence; host cell line lacks STAT1;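 active means inhibition above the mean inhibition across all screened compounds plus 3 SD, cut at about 44% in these data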
A number is an active result; . = inactive; / = not tested or not shown. This is a sample that favours compounds with a hit; in the whole collection about 5.1% have one here.

SMILES	STAT3 act	STAT1 blocker	APP 5'UTR act	NF-kB expr up	STAT1 activator	STAT3 inh
O=C(CN1CCN(c2ncccn2)CC1)N1CCN(C(c2ccccc2)c2ccccc2)CC1	.	.	.	/	.	.
Cc1nc(-c2coc3cc(C)c(N=O)c(O)c3/c2=N\N)cs1	.	.	.	.	.	.
Cc1c(C(=O)N2CCN(c3ccc(F)cc3)CC2)sc2nc(-c3ccccc3)cn12	.	.	.	.	.	.
O=C(NCc1cccnc1)C1COc2ccccc2O1 (stereo not drawn)	.	.	.	.	.	.
Nc1cc(-c2ccc(Cl)cc2)nn1-c1ccccc1	.	.	.	.	149	.
CCCCSc1nc2c(cnn2-c2ccccc2)c(=O)n1N	.	.	167.5	4.7	140.9	.
COc1ccc(C(=O)Nc2ccc(/C(C)=N/NC(=O)c3ccccc3O)cc2)cc1OC	.	.	.	.	129	.
Cc1[nH]nc(SCC(=O)Nc2ccc(C#N)cc2)c1[N+](=O)[O-]	.	.	.	.	.	.
Cc1cccnc1NC(=S)NCCc1ccccc1	.	.	.	.	130.0	.
COC(=O)[C@@]1(Cc2ccc(F)cc2)[C@@H]2[C@@H](CC(=O)[C@H]2CC(=O)C(=O)N(C)C)CN1C(=O)c1ccccc1	.	.	.	.	.	.
Cc1ccc(C(=O)CSc2nnc(C(C)C)n2C)cc1C	.	.	.	3.4	.	.
O=C(CCCc1ccccc1)Nc1cccnc1Cl	.	.	.	.	.	.
COc1ccc(CNC(=O)C2COc3ccccc3O2)cc1 (stereo not drawn)	.	.	/	.	.	.
COc1ccc2c(c1OC)C(=O)N(c1cccc(C)c1)C2	.	.	.	5.2	135	.
COc1ccc(/C(C)=N/Nc2cccc(C(=O)O)c2)cc1OC	.	.	217	.	.	.
Nc1nc(CSC(=S)N2CCCCC2)nc(Nc2ccccc2)n1	.	.	.	.	136	.
Cc1cccc(NCc2cc(Cl)cc(Cl)c2O)n1	.	.	.	.	.	.
O=C(Nc1ccccc1)c1ccc(-c2ccccc2)s1	.	.	.	.	137	.
Cc1cnc(NC(=O)c2ccncc2)s1	.	.	.	.	.	.
O=C(CSc1nc2ccccc2[nH]1)N1CCCCC1	.	.	.	.	130.2	.
COc1ccc(C(=O)Cn2nnc(-c3ccccc3-n3cnnn3)n2)cc1	.	.	.	.	.	.
Cc1ccc(C(=O)Nc2ccc3cn[nH]c3c2)cc1S(=O)(=O)N1CCOCC1	142	.	.	/	130	.
Cc1c(Cl)cccc1NC(=O)c1cc(-c2ccccc2O)n[nH]1	.	.	.	.	.	.
O=C(Nc1ncc(Cc2cccc(Cl)c2)s1)c1cccs1	.	.	.	.	.	.
CCCCCC(=O)N/N=C/c1ccco1	.	.	.	.	.	.
SMILES	STAT3 act	STAT1 blocker	APP 5'UTR act	NF-kB expr up	STAT1 activator	STAT3 inh
O=C(Nc1ccc2c(c1)oc1ccccc12)N1CCOCC1	.	.	.	3.81	140.4	.
Cc1ccc(-c2nc3ccccc3[nH]2)cc1NC(=O)c1ccc2c(c1)OCO2	.	.	.	.	.	.
N#Cc1ccc(N2Cc3ccccc3C2=NC(=O)c2cccnc2Cl)cc1	.	.	.	5	.	.
CCOc1cccc(C(=O)Nc2cccc(-c3nnc(-c4ccccc4)o3)c2)c1	.	.	.	.	.	.
Cc1cc(C2=NNC(=Nc3ccccc3)SC2)c(C)n1C	.	.	.	.	141.8	.
CN(/N=C/c1ccc([N+](=O)[O-])o1)c1ccccc1	.	.	.	.	135	.
CCc1c(C)nc(SCC(N)=O)c(C#N)c1C	.	.	/	.	.	.
CN(C)C(C)(C)C#CCCCCC#CC(C)(C)N(C)C	.	.	.	.	.	.
CCC(=O)Nc1c(C(=O)Nc2ccc3c(c2)OCCO3)oc2ccccc12	.	.	.	.	144	.
Cc1ccc(C(=O)Nc2cnc3ccccn3c2=O)cc1	.	.	.	.	132	.
Cc1ccccc1OCC(=O)NN1CCN(C)CC1	.	.	.	.	.	.
CC(=O)Nc1cccc2c1C(=O)N(c1ccccc1C)C2=O	.	.	.	.	.	.
O=C(COC(=O)/C=C/c1cccc(C(F)(F)F)c1)NCc1ccccc1	.	.	.	.	.	.
C(=N\Nc1ncnc2ccccc12)/c1ccccc1	.	.	.	6	131.6	.
Cc1nc2c(-c3ccc(F)cc3)cnn2c2c1CCC2	.	.	.	.	130	.
NC(=S)N/N=C/c1ccc(-c2cccc([N+](=O)[O-])c2)o1	.	.	.	.	.	.
COC(=O)c1ccc(-c2ccc(/C=N/N3C(=O)C4C5C=CC(CC5)C4C3=O)o2)cc1 (stereo not drawn)	.	.	.	.	132.1	.
O=C(NC1CCCCCCC1)c1cc(F)c(F)cc1Cl	.	.	.	.	130	.
Cc1onc(-c2c(F)cccc2Cl)c1C(=O)OCn1nnc2ccccc2c1=O	.	.	.	5.6	.	.
O=C(Oc1ccc(-c2cnc3ccccc3n2)cc1)c1cccc([N+](=O)[O-])c1	.	.	.	.	.	.
CCN(CC)C(=O)Oc1ccc2ccccc2c1Br	.	.	.	.	135	.
CCCC(C(=O)NC1CCCCC1)N(CC1CCCO1)C(=O)CNS(=O)(=O)c1ccc(F)cc1 (stereo not drawn)	.	.	.	.	.	.
CC(C)C(C)NC(=O)COc1ccc([N+](=O)[O-])cc1Cl (stereo not drawn)	.	.	.	.	.	.
O=C(Nc1ccccc1)c1sc(Cl)nc1-c1ccccc1	.	.	.	.	.	.
Nc1nc(CSC(=S)N2CCOCC2)nc(Nc2ccccc2)n1	.	.	.	.	131	.
SMILES	STAT3 act	STAT1 blocker	APP 5'UTR act	NF-kB expr up	STAT1 activator	STAT3 inh
CC(C)(C)NC(=O)CN(C(=O)CS(=O)CC(=O)Nc1ccc(F)cc1)c1ccccc1 (stereo not drawn)	.	.	.	.	.	.
COc1cccc(NC(=O)Nc2ccc(CC(=O)O)cc2)c1	.	.	.	.	.	.
NS(=O)(=O)c1ccc(N=Nc2c(O)ccc3ccccc23)cc1	.	.	.	.	132.5	.
O=c1[nH]cnc2c1oc1ccccc12	.	.	.	.	.	.
Cc1cc(C(=O)COC(=O)c2ccc(O)cc2)c(C)n1-c1ccccc1F	.	.	185	.	.	.
CCC(=O)NC(c1ccccc1OC)c1ccc2cccnc2c1O (stereo not drawn)	.	.	.	6.87	.	.
O=C1CCn2nc(-c3ccc(Cl)cc3)cc2N1	.	.	.	.	136	.
Cc1cc(C(=O)Cn2nnc3ccccc3c2=O)c(C)n1-c1ccccc1F	.	.	197	.	129	.
Cc1cccc(C(=O)Oc2ccc(/C=N/O)cc2)c1	.	.	149	.	135	.
COC(=O)N/N=C(/c1ccccc1)C1CCCCC1	.	.	.	5.6	.	.
CCOC(=O)C1=C(Cc2ccc(Cl)cc2)C(=O)c2ccccc2C1=O	.	.	.	.	.	.
Nc1ccc(Nc2ccccc2N)cc1	.	.	.	.	.	.

Compound activity as filed in PubChem BioAssay.
